Drawing on ChEMBL document CHEMBL1142242, “Indanylacetic acid derivatives carrying 4-thiazolyl-phenoxy tail groups, a new class of potent PPAR alpha/gamma/delta pan agonists: synthesis, structure-activity relationship, and in vivo efficacy” (J Med Chem, 2007), this text covers EC50 for 40 molecules.

Molecules are shown by their SMILES. pEC50: −log10 of the molar value. Bounds are passed on as bounds.

Assay [1] concerns the target T1, Peroxisome proliferator-activated receptor alpha (Homo sapiens, UniProt Q07869).
T1 sequence (Q07869 whole entry): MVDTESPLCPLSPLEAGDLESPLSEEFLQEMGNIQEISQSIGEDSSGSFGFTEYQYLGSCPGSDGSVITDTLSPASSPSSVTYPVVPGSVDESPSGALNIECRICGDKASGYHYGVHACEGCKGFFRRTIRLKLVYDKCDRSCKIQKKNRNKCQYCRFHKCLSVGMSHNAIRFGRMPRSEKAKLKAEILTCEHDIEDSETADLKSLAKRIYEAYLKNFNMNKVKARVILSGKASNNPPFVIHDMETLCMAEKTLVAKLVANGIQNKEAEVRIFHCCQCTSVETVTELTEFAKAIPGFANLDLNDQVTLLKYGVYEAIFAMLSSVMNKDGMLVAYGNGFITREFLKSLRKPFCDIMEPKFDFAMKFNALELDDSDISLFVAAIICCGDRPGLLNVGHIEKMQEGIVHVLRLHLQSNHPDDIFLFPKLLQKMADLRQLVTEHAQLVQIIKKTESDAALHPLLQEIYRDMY
In words: Agonist activity at human PPAR alpha by FRET assay. It is filed as functional. The gist of the method:
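Human PPARα ligand binding domain (GST-tagged) association with biotin-labeled co-activator CBP; Eu-labeled anti-GST antibody and streptavidin-APC; incubated 2 h at rt in buffer with or without compound; fluorescence read at 615 or 655 nm emission, 340 nm excitation.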

The target of assay [2] is T2, Peroxisome proliferator-activated receptor gamma (Mus musculus, UniProt P37238).
T2 sequence (P37238 whole entry): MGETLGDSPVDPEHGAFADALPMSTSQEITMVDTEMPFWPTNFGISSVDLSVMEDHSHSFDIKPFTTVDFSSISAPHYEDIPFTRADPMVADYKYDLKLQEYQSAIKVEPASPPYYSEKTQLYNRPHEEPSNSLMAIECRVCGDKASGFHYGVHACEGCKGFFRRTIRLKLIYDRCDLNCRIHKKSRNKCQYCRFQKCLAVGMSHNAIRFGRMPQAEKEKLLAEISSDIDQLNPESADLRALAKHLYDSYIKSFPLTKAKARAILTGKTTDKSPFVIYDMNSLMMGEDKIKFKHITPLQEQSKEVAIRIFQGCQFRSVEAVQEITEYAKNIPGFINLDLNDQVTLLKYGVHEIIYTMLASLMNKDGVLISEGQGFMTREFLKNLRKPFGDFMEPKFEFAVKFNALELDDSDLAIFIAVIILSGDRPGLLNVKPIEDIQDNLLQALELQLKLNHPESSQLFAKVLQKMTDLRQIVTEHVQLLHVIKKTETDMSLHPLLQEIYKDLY
In words: Agonist activity at PPAR gamma in mouse 3T3L1 cells assessed as increase in insulin receptor by IRBA. The format is functional, cell-based, 3T3-L1.

For assay [3], the target named is T3, Peroxisome proliferator-activated receptor delta (Homo sapiens, UniProt Q03181).
T3 sequence (Q03181 whole entry): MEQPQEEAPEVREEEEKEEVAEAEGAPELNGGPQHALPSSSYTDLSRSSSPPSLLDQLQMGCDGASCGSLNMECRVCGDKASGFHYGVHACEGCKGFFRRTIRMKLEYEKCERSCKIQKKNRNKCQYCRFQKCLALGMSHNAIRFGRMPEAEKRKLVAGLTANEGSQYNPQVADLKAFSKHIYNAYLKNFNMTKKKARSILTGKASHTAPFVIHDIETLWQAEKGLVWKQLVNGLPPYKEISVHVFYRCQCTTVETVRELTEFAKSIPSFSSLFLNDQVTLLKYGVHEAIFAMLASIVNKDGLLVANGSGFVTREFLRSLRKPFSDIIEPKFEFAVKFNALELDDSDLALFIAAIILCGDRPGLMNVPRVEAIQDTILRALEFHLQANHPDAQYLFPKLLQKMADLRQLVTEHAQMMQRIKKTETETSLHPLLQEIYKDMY
In words: Agonist activity at human PPAR delta by FRET assay. It is filed as functional.

On to `CCCc1cc(C#N)ccc1OCCCOc1ccc2c(c1)CC[C@H]2CC(=O)O`, for which the negative logarithm of the EC50 (pEC50) in assay [1] was 5.40; in assay [2], 6.24; in assay [3], 7.60.
Turning to `Cc1cccc(OCCCOc2ccc3c(c2)CC[C@H]3CC(=O)O)c1`, the negative-log EC50 (pEC50) was under 5.00 in assay [1], 5.10 in assay [2] and 7.25 in assay [3].
For `O=C(O)C[C@@H]1CCc2cc(OCCCOc3ccc(-c4ccc(C(F)(F)F)cn4)cc3)ccc21` the same measures were 5.54, 5.74 and 9.02.
For `CCc1ccc(OCCCOc2ccc3c(c2)CC[C@H]3CC(=O)O)cc1` the same measures were 5.70, 5.21 and 8.05.
For `CCOc1nc(-c2ccc(OCCCOc3ccc4c(c3)CC[C@H]4CC(=O)O)c(OC)c2)sc1CC` the same measures were 6.28, 6.44 and 8.27.
On to `O=C(O)C[C@@H]1CCc2cc(OCCCOc3ccc(-c4ccc5cc[nH]c5c4)cc3)ccc21`, for which the values for the pEC50 in assay [1], in assay [2] and in assay [3] were 5.18, 6.13 and 8.82, respectively.
`COc1cc(C)ccc1OCCCOc1ccc2c(c1)CC[C@H]2CC(=O)O`: the pEC50 was under 5.00 in assay [1], 5.78 in assay [2] and 8.12 in assay [3].
For `Cc1cccc(-c2ccc(OCCCOc3ccc4c(c3)CC[C@H]4CC(=O)O)cc2)n1` the same measures were 5.28, 6.26 and 8.66.
For `CC(=O)c1sc(-c2ccc(OCCCOc3ccc4c(c3)CC[C@H]4CC(=O)O)cc2)nc1C` the same measures were 5.60, 6.32 and 8.16.
For `CCCc1ccccc1OCCCOc1ccc2c(c1)CC[C@H]2CC(=O)O` the same measures were under 5.00, 5.82 and 8.62.
As to `COc1cc(-c2nc3c(s2)CCCC3)ccc1OCCCOc1ccc2c(c1)CC[C@H]2CC(=O)O`, the pEC50 was 7.36 in assay [1], 7.08 in assay [2] and 8.48 in assay [3].
On to `CCOc1cc(C)ccc1OCCCOc1ccc2c(c1)CC[C@H]2CC(=O)O`, for which the pEC50 in assay [1] is under 5.00; in assay [2], 5.91; in assay [3] it was 8.66.
For the molecule `COc1cc(-c2nc(OC(C)C)cs2)ccc1OCCCOc1ccc2c(c1)CC[C@H]2CC(=O)O`, the pEC50 in assay [1] is 6.74; in assay [2], 7.36; in assay [3], 8.52.
For `CCCc1cc(-c2nc(OCC)cs2)ccc1OCCCOc1ccc2c(c1)CC[C@H]2CC(=O)O`, the pEC50 in assay [1] was 6.98; in assay [2], 7.39; in assay [3], 8.70.
For the molecule `CCCc1cc(-c2nc(CC(=O)O)cs2)ccc1OCCCOc1ccc2c(c1)CC[C@H]2CC(=O)O`, the figures for the pEC50 in assay [1], in assay [2] and in assay [3] were 5.61, 7.57 and 8.34, respectively.
The matching figures for `CCCc1cc(-c2nc(OCC)c(C)s2)ccc1OCCCOc1ccc2c(c1)CC[C@H]2CC(=O)O`: 7.21, 7.47 and 8.49.
As to `COc1cc(-c2nc(C)c(C(=O)O)s2)ccc1OCCCOc1ccc2c(c1)CC[C@H]2CC(=O)O`, the values for the pEC50 in assay [1], in assay [2] and in assay [3] were 5.00, 6.00 and 7.55, respectively.
As for `CCOc1nc(-c2ccc(OCCCOc3ccc4c(c3)CC[C@H]4CC(=O)O)c(OC)c2)sc1C`, the values for the pEC50 in assay [1], in assay [2] and in assay [3] were 6.82, 6.75 and 8.22, respectively.
On to `COc1csc(-c2ccc(OCCCOc3ccc4c(c3)CC[C@H]4CC(=O)O)c(OC)c2)n1`, for which the pEC50 in assay [1] was 6.12; in assay [2], 7.16; in assay [3], 8.52.
The matching figures for `Cc1nc(-c2ccc(OCCCOc3ccc4c(c3)CC[C@H]4CC(=O)O)cc2)sc1C(=O)O`: 5.00, 6.51 and 6.66.
Take `CCCc1cc(-c2nc(CO)c(C(=O)O)s2)ccc1OCCCOc1ccc2c(c1)CC[C@H]2CC(=O)O`: the pEC50 in assay [1] was 5.19; in assay [2], 6.05; in assay [3], 7.92.
In the case of `C=CCc1c(OCCCOc2ccc3c(c2)CC[C@H]3CC(=O)O)ccc2[nH]ccc12`, the pEC50 in assay [1] is under 5.00; in assay [2], 5.48; in assay [3] it was 7.74.
Turning to `CCCc1cc(-c2nc(C(F)(F)F)cs2)ccc1OCCCOc1ccc2c(c1)CC[C@H]2CC(=O)O`, the pEC50 in assay [1] was 6.71; in assay [2], 7.26; in assay [3] it was 8.48.
Take `COc1cc(-c2nc(C)c(C(C)=O)s2)ccc1OCCCOc1ccc2c(c1)CC[C@H]2CC(=O)O`: the pEC50 in assay [1] was 6.25; in assay [2], 7.31; in assay [3], 8.47.
For `O=C(O)C[C@@H]1CCc2cc(OCCCOc3ccccc3)ccc21` the same measures were under 5.00, under 5.00 and 7.36.
Consider `CCOc1csc(-c2ccc(OCCCOc3ccc4c(c3)CC[C@H]4CC(=O)O)cc2)n1`, for which the negative logarithm of the EC50 (pEC50) in assay [1] was 7.00; in assay [2], 6.12; in assay [3], 8.92.
The matching figures for `COc1cc(-c2nc3c(s2)CCCO3)ccc1OCCCOc1ccc2c(c1)CC[C@H]2CC(=O)O`: 6.48, 6.74 and 8.89.
For `Cc1noc2c(C)c(OCCCOc3ccc4c(c3)CC[C@H]4CC(=O)O)ccc12` the same measures were under 5.00, 6.54 and 8.09.
`O=C(O)C[C@@H]1CCc2cc(OCCCOc3ccc4ncoc4c3)ccc21`: the pEC50 in assay [1] was under 5.00; in assay [2], under 5.00; in assay [3], 6.89.
Regarding `Cc1cc2cc(OCCCOc3ccc4c(c3)CC[C@H]4CC(=O)O)ccc2[nH]1`, the pEC50 in assay [1] was under 5.00; in assay [2], 5.44; in assay [3], 7.17.
As to `COc1csc(-c2ccc(OCCCOc3ccc4c(c3)CC[C@H]4CC(=O)O)cc2)n1`, the pEC50 in assay [1] was 5.24; in assay [2] it was 6.52; in assay [3], 8.89.
The matching figures for `CCCc1c(OCCCOc2ccc3c(c2)CC[C@H]3CC(=O)O)ccc2c1ccn2C`: under 5.00, under 5.00 and 7.54.
`Cc1ccc(OCCCOc2ccc3c(c2)CC[C@H]3CC(=O)O)c(C)c1`: the pEC50 in assay [1] was 5.03; in assay [2], 5.66; in assay [3], 8.34.
For `O=C(O)C[C@@H]1CCc2cc(OCCCOc3ccc(OC(F)(F)F)cc3)ccc21`, the pEC50 in assay [1] was 5.17; in assay [2], 5.99; in assay [3], 7.89.
For `CCCc1cc(-c2nc(CC)cs2)ccc1OCCCOc1ccc2c(c1)CC[C@H]2CC(=O)O`, the figures for the pEC50 in assay [1], in assay [2] and in assay [3] were 6.83, 7.35 and 7.96, respectively.
Turning to `O=C(O)C[C@@H]1CCc2cc(OCCCOc3ccc4cnoc4c3)ccc21`, the pEC50 in assay [1] was under 5.00; in assay [2], under 5.00; in assay [3], 6.08.
`O=C(O)C[C@@H]1CCc2cc(OCCCOc3ccc(-c4ccoc4)cc3)ccc21`: the pEC50 in assay [1] is 5.49; in assay [2], 5.39; in assay [3] it was 8.42.
The matching figures for `Cc1cc(-c2nc(C(F)(F)F)ns2)ccc1OCCCOc1ccc2c(c1)CC[C@H]2CC(=O)O`: 6.28, 6.80 and 8.47.
With `COc1cc(-c2nc(C)cs2)ccc1OCCCOc1ccc2c(c1)CC[C@H]2CC(=O)O`, the values for the pEC50 in assay [1], in assay [2] and in assay [3] were 6.57, 6.02 and 8.57, respectively.
The matching figures for `O=C(O)C[C@@H]1CCc2cc(OCCCOc3ccc(C(F)(F)F)cc3)ccc21`: 5.79, 5.25 and 8.38.
